Assay results: ChEMBL document CHEMBL1133298, “N1-Arylsulfonyl-N2-(1-aryl)ethyl-3-phenylpropane-1,2-diamines as novel calcimimetics acting on the calcium sensing receptor” (Bioorg Med Chem Lett, 2000)

molecular target: T1, Extracellular calcium-sensing receptor (Rattus norvegicus) (UniProt P48442); test: Compound was evaluated for accumulation of [3H]- IP in CHO (CaSR) cells expressing rat cloned calcium sensing receptor; type: functional, cell-based
T1 sequence (whole entry): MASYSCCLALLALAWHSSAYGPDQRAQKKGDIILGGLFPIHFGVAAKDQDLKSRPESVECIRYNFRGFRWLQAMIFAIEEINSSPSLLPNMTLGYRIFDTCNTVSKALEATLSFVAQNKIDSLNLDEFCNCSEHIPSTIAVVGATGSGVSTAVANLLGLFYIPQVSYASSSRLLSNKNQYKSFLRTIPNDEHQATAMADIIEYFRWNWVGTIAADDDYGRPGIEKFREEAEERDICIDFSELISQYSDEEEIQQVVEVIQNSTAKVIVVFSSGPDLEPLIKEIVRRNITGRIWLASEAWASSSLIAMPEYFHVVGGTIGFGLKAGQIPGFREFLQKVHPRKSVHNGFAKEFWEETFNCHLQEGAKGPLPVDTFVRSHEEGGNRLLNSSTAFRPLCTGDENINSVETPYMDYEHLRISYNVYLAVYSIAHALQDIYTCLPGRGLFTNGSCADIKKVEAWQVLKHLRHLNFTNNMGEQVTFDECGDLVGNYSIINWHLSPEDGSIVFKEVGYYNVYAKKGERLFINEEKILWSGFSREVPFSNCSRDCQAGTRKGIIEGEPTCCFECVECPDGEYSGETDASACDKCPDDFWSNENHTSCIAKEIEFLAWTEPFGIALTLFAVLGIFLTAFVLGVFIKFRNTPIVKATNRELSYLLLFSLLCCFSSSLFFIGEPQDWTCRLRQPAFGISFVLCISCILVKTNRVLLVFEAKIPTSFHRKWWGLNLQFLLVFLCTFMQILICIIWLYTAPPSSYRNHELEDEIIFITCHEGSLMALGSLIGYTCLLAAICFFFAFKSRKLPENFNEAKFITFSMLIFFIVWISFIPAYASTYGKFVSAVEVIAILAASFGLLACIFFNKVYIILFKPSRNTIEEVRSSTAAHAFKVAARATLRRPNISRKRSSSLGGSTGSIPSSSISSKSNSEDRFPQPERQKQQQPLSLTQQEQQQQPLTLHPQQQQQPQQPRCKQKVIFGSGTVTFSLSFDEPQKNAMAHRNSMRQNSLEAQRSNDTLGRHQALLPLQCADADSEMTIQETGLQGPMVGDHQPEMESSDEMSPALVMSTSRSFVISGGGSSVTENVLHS
Method in brief: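 CHO cells stably transfected with calcium sensing receptor cloned from rat brain. Grown in basal Ham's F-12 (0.3 mM Ca2+, 0.6 mM Mg2+) and prelabeled overnight with 0.5 µCi/mL myo-[3H]inositol. Drugs were made up at 10 mM in ethanol (stock), diluted in basal medium and tested at 10 µM with 2 mM extracellular Ca2+ at 37 °C. [3H]IP accumulation (phospholipase C activity) is given as % of the maximal response to 10 mM Ca2+, mean ±S.E.M.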

Structure (SMILES)	Accumulation [%]
COc1ccc(S(=O)(=O)NC(CNC(C)c2cccc3ccccc23)Cc2ccccc2)cc1OC (centres undefined)	97
CC(NCC(Cc1ccccc1)NS(=O)(=O)c1ccc([N+](=O)[O-])cc1)c1cccc2ccccc12 (centres undefined)	28
CC(NCC(Cc1ccccc1)NS(=O)(=O)c1ccccc1Cl)c1cccc2ccccc12 (centres undefined)	79
COc1ccc(S(=O)(=O)NC(CNC(C)c2cccc3ccccc23)Cc2ccccc2OC)cc1 (centres undefined)	65
COc1ccc(S(=O)(=O)NC(CNC(C)c2cccc3ccccc23)Cc2ccccc2Cl)cc1 (centres undefined)	60
COc1cccc([C@@H](C)NCCCc2ccccc2Cl)c1	106
CC(NCC(Cc1ccccc1)NS(=O)(=O)c1cccc(Cl)c1)c1cccc2ccccc12 (centres undefined)	83
COc1ccc(CC(CNC(C)c2cccc3ccccc23)NS(=O)(=O)c2ccc(OC)cc2)cc1 (centres undefined)	45
COc1ccc(S(=O)(=O)NC(CNC(C)c2cccc3ccccc23)Cc2ccc3c(c2)OCO3)cc1 (centres undefined)	47
CC(NCC(Cc1ccccc1)NS(=O)(=O)c1ccc(C(F)(F)F)cc1)c1cccc2ccccc12 (centres undefined)	27

Other lines, results leading:

Accumulation [%]	Structure (SMILES)
8	CC(NCC(Cc1ccccc1)NS(=O)(=O)c1ccc([N+](=O)[O-])cc1)c1ccccc1 (centres undefined)
34	COc1ccc(S(=O)(=O)NC(CNC(C)c2cccc(OC)c2)Cc2ccccc2)cc1 (centres undefined)
38	CC(NCC(Cc1ccccc1)NS(=O)(=O)c1ccc(Cl)cc1)c1cccc2ccccc12 (centres undefined)
68	Cc1ccc(S(=O)(=O)NC(CNC(C)c2cccc3ccccc23)Cc2ccccc2)cc1 (centres undefined)
36	COc1cccc(C(C)NCC(Cc2ccccc2)NS(=O)(=O)c2ccc(C)cc2)c1 (centres undefined)
16	Cc1ccc(S(=O)(=O)NC(CNC(C)c2ccccc2)Cc2ccccc2)cc1 (centres undefined)
80	COc1ccc(S(=O)(=O)NC(CNC(C)c2cccc3ccccc23)Cc2ccccc2)cc1 (centres undefined)
2	CC(NCC(Cc1ccccc1)NS(=O)(=O)c1ccc(N)cc1)c1ccccc1 (centres undefined)
78	CC(NCC(Cc1ccccc1)NS(=O)(=O)c1ccccc1)c1cccc2ccccc12 (centres undefined)
